Measured values from ChEMBL document CHEMBL1145427, “Quick assembly of 1,4-diphenyltriazoles as probes targeting beta-amyloid aggregates in Alzheimer's disease” (J Med Chem, 2007).
Blank lines part the entries; values can stand above or below the compound they belong to.

Experiments:
Heart [1] = experiment: Biodistribution in ICR mouse heart at 5 to 10 uCi, iv after 2 hrs; type: ADME, organism-based; settings: in vivo
Procedure, shortened: (§1)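 Male ICR mice (22–25 g) under isoflurane anesthesia; [125I] or [18F] tracer (5–10 μCi) in 0.15 mL of 0.1% bovine serum albumin solution injected into the tail vein. Groups of n = 3 per time point, killed by cervical dislocation. Organs removed, weighed and gamma-counted against diluted aliquots of injected dose, giving % dose/organ and % ID/g. Total blood activity assumed as 7% of body weight.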

Muscle tissue [2] = experiment: Biodistribution in ICR mouse muscle at 5 to 10 uCi, iv after 2 mins; type: ADME, organism-based; settings: in vivo; procedure, shortened: as §1
Muscle tissue [3] = experiment: Biodistribution in ICR mouse muscle at 5 to 10 uCi, iv after 30 mins; type: ADME, organism-based; settings: in vivo, 0.5 h; procedure, shortened: as §1
Muscle tissue [4] = experiment: Biodistribution in ICR mouse muscle at 5 to 10 uCi, iv after 1 hr; type: ADME, organism-based; settings: in vivo; procedure, shortened: as §1
Muscle tissue [5] = experiment: Biodistribution in ICR mouse muscle at 5 to 10 uCi, iv after 2 hrs; type: ADME, organism-based; settings: in vivo; procedure, shortened: as §1
Lung [6] = experiment: Biodistribution in ICR mouse lung at 5 to 10 uCi, iv after 2 mins; type: ADME, organism-based; settings: in vivo; procedure, shortened: as §1
Lung [7] = experiment: Biodistribution in ICR mouse lung at 5 to 10 uCi, iv after 30 mins; type: ADME, organism-based; settings: in vivo, 0.5 h; procedure, shortened: as §1
Lung [8] = experiment: Biodistribution in ICR mouse lung at 5 to 10 uCi, iv after 1 hr; type: ADME, organism-based; settings: in vivo; procedure, shortened: as §1
[9] = Partition coefficient, log P of the compound; type: physicochemical; settings: octanol/water
Procedure, shortened: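 [125I] or [18F] tracer mixed with 3 g each of 1-octanol and 0.1 M phosphate buffer pH 7.4. Vortexed 3 min at room temperature, then centrifuged 5 min. Two 0.5 g samples from each layer counted; PC is the ratio of cpm/g in octanol to cpm/g in buffer. The octanol layer was repartitioned until values were consistent.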

Blood [10] = experiment: Biodistribution in ICR mouse blood at 5 to 10 uCi, iv after 2 mins; type: ADME, organism-based; settings: in vivo; procedure, shortened: as §1
Blood [11] = experiment: Biodistribution in ICR mouse blood at 5 to 10 uCi, iv after 30 mins; type: ADME, organism-based; settings: in vivo, 0.5 h; procedure, shortened: as §1
Blood [12] = experiment: Biodistribution in ICR mouse blood at 5 to 10 uCi, iv after 1 hr; type: ADME, organism-based; settings: in vivo; procedure, shortened: as §1
Blood [13] = experiment: Biodistribution in ICR mouse blood at 5 to 10 uCi, iv after 2 hrs; type: ADME, organism-based; settings: in vivo; procedure, shortened: as §1
Heart [14] = experiment: Biodistribution in ICR mouse heart at 5 to 10 uCi, iv after 2 mins; type: ADME, organism-based; settings: in vivo; procedure, shortened: as §1
Heart [15] = experiment: Biodistribution in ICR mouse heart at 5 to 10 uCi, iv after 30 mins; type: ADME, organism-based; settings: in vivo, 0.5 h; procedure, shortened: as §1
Heart [16] = experiment: Biodistribution in ICR mouse heart at 5 to 10 uCi, iv after 1 hr; type: ADME, organism-based; settings: in vivo; procedure, shortened: as §1
Lung [17] = experiment: Biodistribution in ICR mouse lung at 5 to 10 uCi, iv after 2 hrs; type: ADME, organism-based; settings: in vivo; procedure, shortened: as §1
Kidney [18] = experiment: Biodistribution in ICR mouse kidney at 5 to 10 uCi, iv after 2 mins; type: ADME, organism-based; settings: in vivo; procedure, shortened: as §1
Kidney [19] = experiment: Biodistribution in ICR mouse kidney at 5 to 10 uCi, iv after 30 mins; type: ADME, organism-based; settings: in vivo, 0.5 h; procedure, shortened: as §1
Kidney [20] = experiment: Biodistribution in ICR mouse kidney at 5 to 10 uCi, iv after 1 hr; type: ADME, organism-based; settings: in vivo; procedure, shortened: as §1
Kidney [21] = experiment: Biodistribution in ICR mouse kidney at 5 to 10 uCi, iv after 2 hrs; type: ADME, organism-based; settings: in vivo; procedure, shortened: as §1
Spleen [22] = experiment: Biodistribution in ICR mouse spleen at 5 to 10 uCi, iv after 2 mins; type: ADME, organism-based; settings: in vivo; procedure, shortened: as §1
Spleen [23] = experiment: Biodistribution in ICR mouse spleen at 5 to 10 uCi, iv after 30 mins; type: ADME, organism-based; settings: in vivo, 0.5 h; procedure, shortened: as §1
Spleen [24] = experiment: Biodistribution in ICR mouse spleen at 5 to 10 uCi, iv after 1 hr; type: ADME, organism-based; settings: in vivo; procedure, shortened: as §1
Spleen [25] = experiment: Biodistribution in ICR mouse spleen at 5 to 10 uCi, iv after 2 hrs; type: ADME, organism-based; settings: in vivo; procedure, shortened: as §1
Liver [26] = experiment: Biodistribution in ICR mouse liver at 5 to 10 uCi, iv after 2 mins; type: ADME, organism-based; settings: in vivo; procedure, shortened: as §1
Liver [27] = experiment: Biodistribution in ICR mouse liver at 5 to 10 uCi, iv after 30 mins; type: ADME, organism-based; settings: in vivo, 0.5 h; procedure, shortened: as §1
Liver [28] = experiment: Biodistribution in ICR mouse liver at 5 to 10 uCi, iv after 1 hr; type: ADME, organism-based; settings: in vivo; procedure, shortened: as §1
Liver [29] = experiment: Biodistribution in ICR mouse liver at 5 to 10 uCi, iv after 2 hrs; type: ADME, organism-based; settings: in vivo; procedure, shortened: as §1
Zone of skin [30] = experiment: Biodistribution in ICR mouse skin at 5 to 10 uCi, iv after 2 mins; type: ADME, organism-based; settings: in vivo; procedure, shortened: as §1
Zone of skin [31] = experiment: Biodistribution in ICR mouse skin at 5 to 10 uCi, iv after 30 mins; type: ADME, organism-based; settings: in vivo, 0.5 h; procedure, shortened: as §1
Zone of skin [32] = experiment: Biodistribution in ICR mouse skin at 5 to 10 uCi, iv after 1 hr; type: ADME, organism-based; settings: in vivo; procedure, shortened: as §1
Zone of skin [33] = experiment: Biodistribution in ICR mouse skin at 5 to 10 uCi, iv after 2 hrs; type: ADME, organism-based; settings: in vivo; procedure, shortened: as §1
Brain [34] = experiment: Biodistribution in ICR mouse brain at 5 to 10 uCi, iv after 2 mins; type: ADME, organism-based; settings: in vivo; procedure, shortened: as §1
Brain [35] = experiment: Biodistribution in ICR mouse brain at 5 to 10 uCi, iv after 30 mins; type: ADME, organism-based; settings: in vivo, 0.5 h; procedure, shortened: as §1
Brain [36] = experiment: Biodistribution in ICR mouse brain at 5 to 10 uCi, iv after 1 hr; type: ADME, organism-based; settings: in vivo; procedure, shortened: as §1
Brain [37] = experiment: Biodistribution in ICR mouse brain at 5 to 10 uCi, iv after 2 hrs; type: ADME, organism-based; settings: in vivo; procedure, shortened: as §1
Thyroid gland [38] = experiment: Biodistribution in ICR mouse thyroid at 5 to 10 uCi, iv after 2 mins; type: ADME, organism-based; settings: in vivo; procedure, shortened: as §1
Thyroid gland [39] = experiment: Biodistribution in ICR mouse thyroid at 5 to 10 uCi, iv after 30 mins; type: ADME, organism-based; settings: in vivo, 0.5 h; procedure, shortened: as §1
Thyroid gland [40] = experiment: Biodistribution in ICR mouse thyroid at 5 to 10 uCi, iv after 1 hr; type: ADME, organism-based; settings: in vivo; procedure, shortened: as §1
[41] = Displacement of [125I]IMPY from beta amyloid protein plaques in Alzheimer's disease patient brain; set-up: species or system Homo sapiens
Procedure, shortened: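 Competition binding to pooled gray-matter homogenates from four AD brains (approximately 100 mg wet tissue/mL in PBS pH 7.4; 20–50 μg per tube). [125I]2 at 0.04–0.06 nM; inhibitors 10^-5–10^-10 M in PBS with 0.1% BSA; final volume 1 mL. Nonspecific binding with 600 nM 2. Incubated 37 °C, 2 h; GF/B filtration, gamma counting. Ki from nonlinear regression.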

Drug uptake (Heart [1]): 1.83 % ID/g | Drug uptake (Muscle tissue [2]): 0.73 % ID/g | Drug uptake (Muscle tissue [3]): 1.51 % ID/g | Drug uptake (Muscle tissue [4]): 1.33 % ID/g | Drug uptake (Muscle tissue [5]): 1.11 % ID/g | Drug uptake (Lung [6]): 5.68 % ID/g | Drug uptake (Lung [7]): 2.72 % ID/g | Drug uptake (Lung [8]): 2.03 % ID/g | logP [9]: 2.7 | Drug uptake (Blood [10]): 2.63 % ID/g | Drug uptake (Blood [11]): 2.65 % ID/g | Drug uptake (Blood [12]): 2.45 % ID/g | Drug uptake (Blood [13]): 2.3 % ID/g | Drug uptake (Heart [14]): 4.25 % ID/g | Drug uptake (Heart [15]): 2.28 % ID/g | Drug uptake (Heart [16]): 2.02 % ID/g | Drug uptake (Lung [17]): 1.79 % ID/g | Drug uptake (Kidney [18]): 6.94 % ID/g | Drug uptake (Kidney [19]): 3.35 % ID/g | Drug uptake (Kidney [20]): 2.44 % ID/g | Drug uptake (Kidney [21]): 2.01 % ID/g | Drug uptake (Spleen [22]): 4.04 % ID/g | Drug uptake (Spleen [23]): 2.21 % ID/g | Drug uptake (Spleen [24]): 1.66 % ID/g | Drug uptake (Spleen [25]): 1.43 % ID/g | Drug uptake (Liver [26]): 11.6 % ID/g | Drug uptake (Liver [27]): 5.54 % ID/g | Drug uptake (Liver [28]): 3.52 % ID/g | Drug uptake (Liver [29]): 2.69 % ID/g | Drug uptake (Zone of skin [30]): 0.51 % ID/g | Drug uptake (Zone of skin [31]): 1.82 % ID/g | Drug uptake (Zone of skin [32]): 1.72 % ID/g | Drug uptake (Zone of skin [33]): 1.42 % ID/g | Drug uptake (Brain [34]): 5.92 % ID/g | Drug uptake (Brain [35]): 2.53 % ID/g | Drug uptake (Brain [36]): 2.34 % ID/g | Drug uptake (Brain [37]): 2.08 % ID/g | Drug uptake (Thyroid gland [38]): 1.41 % ID/g | Drug uptake (Thyroid gland [39]): 1.89 % ID/g | Drug uptake (Thyroid gland [40]): 3.25 % ID/g
SMILES: CN(C)c1ccc(-c2cn(-c3ccc(OCC[18F])cc3)nn2)cc1

Drug uptake (Heart [1]): 0.23 % ID/g | Drug uptake (Muscle tissue [2]): 0.89 % ID/g | Drug uptake (Muscle tissue [3]): 1.03 % ID/g | Drug uptake (Muscle tissue [4]): 0.36 % ID/g | Drug uptake (Muscle tissue [5]): 0.1 % ID/g | Drug uptake (Lung [6]): 7.65 % ID/g | Drug uptake (Lung [7]): 2.4 % ID/g | Drug uptake (Lung [8]): 0.88 % ID/g | logP [9]: 2.7 | Drug uptake (Blood [10]): 3.23 % ID/g | Drug uptake (Blood [11]): 1.91 % ID/g | Drug uptake (Blood [12]): 0.75 % ID/g | Drug uptake (Blood [13]): 0.31 % ID/g | Drug uptake (Heart [14]): 5.79 % ID/g | Drug uptake (Heart [15]): 1.93 % ID/g | Drug uptake (Heart [16]): 0.69 % ID/g | Drug uptake (Lung [17]): 0.76 % ID/g | Drug uptake (Kidney [18]): 9.01 % ID/g | Drug uptake (Kidney [19]): 3.68 % ID/g | Drug uptake (Kidney [20]): 2.69 % ID/g | Drug uptake (Kidney [21]): 0.35 % ID/g | Drug uptake (Spleen [22]): 3.98 % ID/g | Drug uptake (Spleen [23]): 1.29 % ID/g | Drug uptake (Spleen [24]): 0.58 % ID/g | Drug uptake (Spleen [25]): 0.17 % ID/g | Drug uptake (Liver [26]): 15.6 % ID/g | Drug uptake (Liver [27]): 5.06 % ID/g | Drug uptake (Liver [28]): 2.06 % ID/g | Drug uptake (Liver [29]): 0.76 % ID/g | Drug uptake (Zone of skin [30]): 0.93 % ID/g | Drug uptake (Zone of skin [31]): 1.41 % ID/g | Drug uptake (Zone of skin [32]): 0.41 % ID/g | Drug uptake (Zone of skin [33]): 0.11 % ID/g | Drug uptake (Brain [34]): 6.56 % ID/g | Drug uptake (Brain [35]): 2.84 % ID/g | Drug uptake (Brain [36]): 1.81 % ID/g | Drug uptake (Brain [37]): 1.29 % ID/g | Drug uptake (Thyroid gland [38]): 1.57 % ID/g | Drug uptake (Thyroid gland [39]): 9.62 % ID/g | Drug uptake (Thyroid gland [40]): 16.87 % ID/g
SMILES: CN(C)c1ccc(-c2cn(-c3ccc(OCCC[18F])cc3)nn2)cc1

Ki [41]: 16.5 nM
SMILES: CN(C)c1ccc(-c2cn(-c3ccc(OCCOCCOCCO)cc3)nn2)cc1
